Results as given in PubChem BioAssay AID617 (SRMLSC, 2007).

What follows are compounds tested on E. coli BW25113 ΔtolC growth inhibition, OD615 (assay: E. coli ΔtolC antibacterial growth inhibition – strain BW25113 ΔtolC::kan, dose response (AID 617)).
Outline: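 Material: E. coli BW25113 ΔtolC::kan bacteria; input: inoculum from 1:1000-diluted 1.5 h subculture; medium: kanamycin-containing LB broth, 50 µg/mL; dosing: compounds in serially diluted dose-response series; incubation: 20 h exposure at 37 °C; measured by: absorbance at 615 nm; control set: chloramphenicol control, 30 µM final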

Row | SMILES | IC50 [µM]
1 | O=C(c1ccc(COc2ccccc2Br)o1)N1CCCCCC1 | 98.8
2 | CCOC(=O)C1CCCN(c2ncnc3c2cnn3-c2ccc(Cl)cc2)C1 (centres undefined) | 9.92
3 | COc1ccc(OCC(O)Cn2c(=N)n(Cc3ccccc3)c3ccccc32)cc1 (centres undefined) | 23.9
4 | CNc1nc(Nc2ccc(C(C)=O)cc2)nc(OC(C(F)(F)F)C(F)(F)F)n1 | 20.1
5 | COc1ccccc1N1CCN(c2nc(C)nc3c2oc2ccccc23)CC1 | 11.4
6 | O=c1[nH]c(NCCCO)nc2c1C1(CCCC1)Cc1ccccc1-2 | 8.77
7 | O=C1NC(Nc2nc3ccccc3s2)(C(F)(F)F)C(=O)N1C1CCCCC1 (centres undefined) | 5.74
8 | CCCCCn1c(-c2ccco2)nc2nc3ccccc3nc21 | 84.8
9 | COc1c(C)cc(Br)cc1C(=O)Nc1cccc(NC(=O)c2ccco2)c1 | 7.48
10 | O=c1n(Cc2ccc(Cl)cc2)c2sc3c(c2c2ncnn12)CCCC3 | 7.35
11 | CCCSc1oc(-c2ccco2)nc1S(=O)(=O)c1ccccc1 | 9.73
12 | CCOC(=O)c1csc(Nc2nc3ccc(F)cc3s2)n1 | 5.89
13 | N#CC1=C(N)SC(N)=C(C#N)C1CCC1CCCCC1 | 3.65
14 | O=C(Cc1ccc(Br)cc1)c1ccc(O)cc1O | 7.26
15 | O=S(=O)(Nc1nc2ccccc2nc1NCc1ccco1)c1cccs1 | 8.75
16 | Cc1ccsc1C(=O)Nc1nnc(-c2ccco2)o1 | 3.92
17 | Cc1ccccc1OCCCCc1c(C)n[nH]c1C | 3.74
18 | Cc1csc(NC(=O)C2CCCN(S(=O)(=O)c3ccc(Br)s3)C2)n1 (centres undefined) | 12.2
19 | O=C(Nc1nc2n(n1)C(c1ccc(Cl)cc1)CC(c1ccc(Cl)cc1)N2)c1ccco1 (centres undefined) | 4.7
20 | COc1ccccc1OCCSc1nnnn1-c1ccc(C)cc1 | 18.9
21 | N#Cc1nc(Cc2ccccc2)oc1NCCc1ccccc1 | 8.5
22 | CCN(CC)c1ccc(C(=O)n2cnc3ccccc32)cc1 | 15
23 | O=C(c1ccco1)N1CCN(c2ncnc3c2[nH]c2ccc(Br)cc23)CC1 | 44.5

Row | SMILES | IC50 [µM]
24 | CCOc1ccccc1-c1nn2c(Cc3ccccc3)nnc2s1 | 0.76
25 | O=C(CSc1ncnc2c1oc1ccccc12)N1CCCc2ccccc21 | 15.1
26 | Cc1ccc(CN2C(=O)NC(=O)C3(Cc4c(nc5ccccn5c4=O)N4CCCCCC43)C2=O)cc1 (centres undefined) | 22.2
27 | CCOC(=O)C1C(=O)C=C(c2ccc(OC)cc2)CC1c1ccco1 (centres undefined) | 11.6
28 | CSc1ccc(-c2cc(=O)c3ccccc3o2)cc1 | 42.1
29 | Cc1cccc2cc(C(c3nnnn3CC3CCCO3)N3CCc4ccccc4C3)c(=O)[nH]c12 (centres undefined) | 35.4
30 | O=C(c1ccccc1CCc1ccccc1)N1CCN(c2ccccn2)CC1 | 8.38
31 | O=C(c1ccc(COc2ccc3c(c2)CCC3)o1)N1CCN(c2ccccc2)CC1 | 10.7
32 | Cc1ccc(Cl)cc1N1CCN(Cc2nnnn2Cc2ccco2)CC1 | 17.6
33 | COc1ccc2nc(NC(=O)C3COc4ccccc4O3)sc2c1 (centres undefined) | 14.5
34 | c1ccc(Cn2nnnc2C(c2cccs2)N2CCCCCC2)cc1 (centres undefined) | 9.47
35 | O=C(OC1CCCCC1)c1ccc(NC(=O)c2ccco2)cc1 | 6.09
36 | CCOC(=O)c1c(C)[nH]c(C)c1C(=O)Cn1nnc(-c2ccccc2C)n1 | 5.44
37 | CCCN(CCC)C(=O)CSc1nc2ccccc2c(=O)n1C1CCCC1 | 14.2
38 | COc1cccc(-c2cc(C(=O)N3CCc4ccccc4C3)no2)c1 | 8.69
39 | CC(C)(C)c1ccc(Cn2nnc3c(=O)[nH]c(C4CCCN(C(=O)Cc5cccs5)C4)nc32)cc1 (centres undefined) | 15.6
40 | Cc1ccc(C(=O)Nc2nc(COc3ccccc3)cs2)s1 | 101
41 | CCOC(=O)c1cnc(-n2nc(C)cc2C)nc1NCc1ccccc1 | 0.68
42 | CCCN(CCC)c1nc(NC2CCN(C(=O)OCC)CC2)nc(OC)n1 | 12.4
43 | COc1ccc2[nH]c3c(=O)n(CCCCC(=O)N4CCC(C(N)=O)CC4)c(=S)[nH]c3c2c1 | 10.7
44 | CCOC(=O)N1CCN(C(=O)COc2ccc(S(=O)(=O)Nc3ccc(OCC)cc3)cc2)CC1 | 2
45 | Cn1c(=O)n(CCCOc2ccc(Cl)cc2)c2ccccc21 | 15.7
46 | CCOc1ccc(C(=O)C2CCN(CC(=O)Nc3ccccc3N3CCOCC3)CC2)cc1 | 15.6

Row | SMILES | IC50 [µM]
47 | O=C(Nc1nnc(-c2ccccc2)o1)c1nc2ccccc2s1 | 1.34
48 | CCOC(=O)c1ccc(N2C(=O)c3n[nH]c(C)c3C2c2ccc(OC)cc2OC)cc1 (centres undefined) | 16.8
49 | CC(=O)c1c(O)cc(C)n(Nc2nc(C)cc(C)n2)c1=O | 13.1
50 | CCOC(=O)CSC1=C(C#N)C(c2ccco2)C(C(=O)Nc2cccc(C(F)(F)F)c2)=C(C)N1 (centres undefined) | 9.34
51 | Cc1nnc(SC(=O)N2c3ccccc3Sc3ccccc32)s1 | 14.6
52 | Clc1ccc(Cl)c(-c2nn3c(COc4ccccc4)nnc3s2)c1 | 0.78
53 | CN(C)c1nc(SCCOC(=O)Nc2ccccc2)nc(N(C)C)n1 | 12
54 | O=C(NCc1ccc2c(c1)OCO2)c1ccc(-c2ccc(Cl)cc2)o1 | 5.02
55 | CC1CCCCN1c1nc(-c2ccncc2)nc2ccccc12 (centres undefined) | 12
56 | Brc1cc(Br)c2ncnc(N3CCCCC3)c2c1 | 34.6
57 | N#Cc1nc(-c2ccc(OCc3ccccc3Cl)cc2)oc1NCCCn1ccnc1 | 5.13
58 | FC(F)(F)c1cccc(N2CCN(c3nnnn3-c3ccccc3)CC2)c1 | 20.8
59 | c1csc(-c2noc(COc3ccc4c(c3)CCCC4)n2)c1 | 18.4
60 | O=C1CN(C(=O)c2ccc(Br)o2)C(c2ccccc2)c2cc(Cl)ccc2N1 (centres undefined) | 15.6
61 | Cc1cc(NC(=O)C2CCCCC2)nc2c1c(=O)oc1ccccc12 | 11.5
62 | CCCOc1ccccc1NC(=O)c1c(-c2ccccc2)noc1C | 15.1
63 | CCOC(=O)c1cn(CC)c2cc(N3CCSCC3)c(F)cc2c1=O | 1.4
64 | C=C(C)COc1ccc(-c2n[nH]c(C)c2-c2ccccc2)c(O)c1 | 8.47
65 | Cc1ccc(OCc2nc(C#N)c(NCc3ccc4c(c3)OCO4)o2)cc1 | 6.03
66 | COCCNc1nc(-n2nc(C)cc2C)nc2sc3c(c12)CCCC3 | 6.71
67 | CC(C)(C)c1ccc(OCC(=O)NCc2ccco2)c(Br)c1 | 14.6
68 | COc1ccc(OC)c(S(=O)(=O)N2CCN(c3c(C)cccc3C)CC2)c1 | 15.6
69 | COc1nnc(-c2ccc(N3CCCCC3)c(N)c2)c2ccccc12 | 11.9

Row | SMILES | IC50 [µM]
70 | Cc1ccc(S(=O)(=O)c2nc(Nc3nccs3)sc2Cl)cc1 | 2.48
71 | CCOC(=O)Cc1csc(NC(=O)c2ccc(S(=O)(=O)N3CCCCC3)cc2)n1 | 91.3
72 | CCOC(=O)c1c(C)n(C)c2ccc(OCC(O)Cn3nc(C)c(Br)c3C)cc12 (centres undefined) | 5.74
73 | COc1ccc2c(c1)sc1nc(-c3ccccc3)cn12 | 12.2
74 | Cc1ccc2nc(NC(=O)CNS(=O)(=O)c3ccc(Br)s3)sc2c1 | 47.7
75 | O=C(c1noc2c1CCc1ccccc1-2)N1CCc2ccccc2C1 | 6.67
76 | O=C(CCn1c(=O)oc2ccccc21)N1CCN(C(c2ccccc2)c2ccccc2)CC1 | 29
77 | O=C(COc1ccccc1)Nc1nnc(-c2ccc(Cl)s2)o1 | 1.86
78 | CCCCOc1ccc(S(=O)(=O)N2CCCCCC2)cc1 | 23.8
79 | OCCN(CCO)c1nc(N2CCCCC2)c2nc(N(CCO)CCO)nc(N3CCCCC3)c2n1 | 1.38
80 | CCCc1cc(C(=O)N2CCN(c3ccccc3C)CC2)cs1 | 8.52
81 | CC(=O)Nc1cccc(NC(=O)c2oc3ccccc3c2C)c1 | 8.33
82 | CCOC(=O)c1ccc(NC(=O)CCc2nc(-c3ccccc3Cl)no2)cc1 | 10.4
83 | CCOC(=O)c1cc(CC)sc1NC(=O)Cc1ccsc1 | 10.3
84 | CCC(Oc1ccccc1)C(=O)Nc1ccc(-c2nnc(-c3ccco3)o2)cc1 (centres undefined) | 18.2
85 | CCOC(=O)Cc1csc(NC(=O)c2csc3c2CCCC3)n1 | 16.4
86 | Cc1ccc(CN2CCSc3ccc(C(=O)N4CCN(c5ncccn5)CC4)cc32)cc1 | 17
87 | O=C1CC(O)(C(F)(F)F)Oc2c1ccc1ccccc21 (centres undefined) | 1.19
88 | O=C(Oc1ccc2ccccc2c1Cl)N1CCCC1 | 23.2
89 | CCOC(=O)c1c(CN2CCOCC2)n(-c2ccccc2)c2ccc(O)cc12 | 18.3
90 | CC(C)(C)c1[nH]nc2c1C(Cc1ccccc1)C(C#N)=C(N)O2 (centres undefined) | 31.7
91 | COc1ccc(NS(=O)(=O)c2ccc3c(c2)Cc2ccccc2-3)cn1 | 10.7
92 | Cc1cc(C2N=C(N)Nc3nc4ccccc4n32)c(C)n1-c1ccccc1Cl (centres undefined) | 6.74

Row | SMILES | IC50 [µM]
93 | CCOC(=O)c1cnc(-n2nc(C)cc2C)nc1N(CC)CC | 12.3
94 | COc1ccccc1C1SCCN1S(=O)(=O)c1cccc(C(F)(F)F)c1 (centres undefined) | 16.4
95 | COC(=O)c1ccccc1NC(=O)N1c2ccccc2CC1C (centres undefined) | 14.1
96 | CCCCOc1ccccc1Cn1c(=O)oc2ccc(C)cc21 | 16.4
97 | Cc1cccc(C(C)(C)C)c1OCCn1ccnc1 | 11.8
98 | CCN(C(=O)c1cc2cc3ccc(C)cc3nc2o1)c1ccc(OC)cc1 | 19
99 | COC(=O)CNS(=O)(=O)c1ccc(Cc2ccc(S(=O)(=O)NCC(=O)OC)cc2)cc1 | 1.29
100 | COc1ccc(NC(=O)N2CCCC(c3nc(-c4ccc(C(C)C)cc4)no3)C2)cc1 (centres undefined) | 16.9
101 | CCc1nc(N2CCCCC2C)c2oc3ccccc3c2n1 (centres undefined) | 13.6
102 | Cc1ccc(NC(=O)CN(C)S(=O)(=O)c2cccc3nsnc23)cc1Cl | 17.8
103 | Cc1nn(-c2ccccc2)c(C)c1C(=O)Nc1nnc(-c2ccco2)o1 | 6.38
104 | Cc1ccc2[nH]c(=O)c(CN(Cc3ccc4c(c3)OCO4)Cc3nnnn3C3CCCC3)cc2c1 | 42.3
105 | c1ccc2c(c1)oc1c(N3CCN(Cc4ccc5c(c4)OCO5)CC3)ncnc12 | 10.9
106 | CC(C)(C)c1ccc(C(=O)CCCSC2=C(C#N)C(c3ccco3)C3=C(CCCC3=O)N2)cc1 (centres undefined) | 1.77
107 | CCOc1ccc(OCCSc2nnnn2C2CCCCC2)cc1 | 14.5
108 | COc1ccc2c(c1)OC(O)(C(F)(F)C(F)F)CC2=O (centres undefined) | 7.68
109 | CCN(C1CCCCC1)S(=O)(=O)c1ccc(OC)c(C)c1 | 16.9
110 | CCc1cc(/C(Cc2ccc3ccccc3n2)=N\O)c(O)cc1O | 8.41
111 | O=C(OC1CCc2ccccc2C1=O)c1ccccc1O (centres undefined) | 27.7
112 | COc1ccccc1N1CCN(C(=O)c2cc(-c3ccc(C)cc3)on2)CC1 | 7.85
113 | CC(C)(C)OC(=O)N1CCC[C@H]1c1nnc(SCc2ccc(Cl)cc2Cl)o1 | 11
114 | Cc1ccc(C)c(Cn2c(CN(C)Cc3ccccc3)nc3c2c(=O)n(C)c(=O)n3C)c1 | 14.2
